Reference: ChEMBL document CHEMBL4049460, “Trisubstituted Imidazoles with a Rigidized Hinge Binding Motif Act As Single Digit nM Inhibitors of Clinically Relevant EGFR L858R/T790M and L858R/T790M/C797S Mutants: An Example of Target Hopping” (J Med Chem, 2017)
In brackets after ≈: the same amount, converted by molar mass.

What was measured:
[1] = molecular target: T1, Epidermal growth factor receptor (Homo sapiens, UniProt P00533, L858R); assay: Inhibition of recombinant human GST-tagged EGFR L858R mutant cytoplasmic domain expressed in baculovirus expression system preincubated for 20 mins followed by addition of [33P]-ATP measured after 2 hrs by filter-binding method
[2] = molecular target: T2, Epidermal growth factor receptor (Homo sapiens, UniProt P00533, L858R/T790M); assay: (§1) Inhibition of recombinant human GST-tagged EGFR L858R/T790M double mutant cytoplasmic domain expressed in baculovirus expression system preincubated for 20 mins followed by addition of [33P]-ATP measured after 2 hrs by filter-binding method
[3] = molecular target: T3, Epidermal growth factor receptor (Homo sapiens, UniProt P00533); assay: Inhibition of recombinant human GST-tagged wild type EGFR ( 668 to 1210 residues) cytoplasmic domain expressed in baculovirus expression system preincubated for 20 mins followed by addition of [33P]-ATP measured after 2 hrs by filter-binding method
[4] = molecular target: Epidermal growth factor receptor (Homo sapiens, UniProt P00533, T790M/C797S/L858R); assay: (§2) Inhibition of recombinant human N-terminally GST-tagged EGFR L858R/T790M/C797S triple mutant expressed in baculovirus in Sf9 insect cells preincubated for 20 mins followed by addition of [33P]-ATP measured after 2 hrs by filter-binding method
[5] = molecular target: Epidermal growth factor receptor (Homo sapiens, UniProt P00533, T790M/L858R); assay: as §1
[6] = molecular target: Mitogen-activated protein kinase 14 (Homo sapiens, UniProt Q16539); assay: Inhibition of p38alpha MAPK (unknown origin) assessed as decrease in ATF2 phosphorylation at Thr69/71 at 1 uM after 1 hr by ELISA
Chain of Mitogen-activated protein kinase 14 (Q16539 whole entry): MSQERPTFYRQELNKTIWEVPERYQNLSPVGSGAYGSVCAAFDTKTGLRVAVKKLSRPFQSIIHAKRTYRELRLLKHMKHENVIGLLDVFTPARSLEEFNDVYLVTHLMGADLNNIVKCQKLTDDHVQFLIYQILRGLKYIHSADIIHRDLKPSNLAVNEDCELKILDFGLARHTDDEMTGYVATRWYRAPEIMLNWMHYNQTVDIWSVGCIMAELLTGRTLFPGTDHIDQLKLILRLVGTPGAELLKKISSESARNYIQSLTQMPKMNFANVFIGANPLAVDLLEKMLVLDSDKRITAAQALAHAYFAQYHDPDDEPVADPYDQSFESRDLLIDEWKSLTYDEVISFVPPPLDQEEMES

Homo sapiens = species on record: Homo sapiens; assay: Selectivity ratio of IC50 for EGFR L858R/T790M double mutant (unknown origin) to IC50 for wild-type EGFR (unknown origin)
[7] = molecular target: Epidermal growth factor receptor (Homo sapiens, UniProt P00533, C797S/L858R/T790M); assay: as §2
[8] = tested on: Epidermal growth factor receptor (Homo sapiens), P00533 [L858R,T790M,C797S]; assay: Potency index, ratio of osimertinib IC50 to compound IC50 for recombinant human N-terminally GST-tagged EGFR L858R/T790M/C797S triple mutant expressed in baculovirus in Sf9 insect cells
[9] = Solubility of the compound at pH 7.5 by UV-HPLC analysis; format: physicochemical; details: buffer
Procedure, shortened: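 Solubility measured in the kinase assay buffer (pH 7.5); concentration determined by HPLC with UV detection.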

[10] = molecular target: T3, Epidermal growth factor receptor; assay: Inhibition of wild-type EGFR (unknown origin)
[11] = molecular target: T1, Epidermal growth factor receptor; assay: Inhibition of EGFR L858R mutant (unknown origin)
[12] = molecular target: T2, Epidermal growth factor receptor; assay: Inhibition of EGFR L858R/T790M double mutant (unknown origin)

Compound	IC50 ([1]; read-out: IC50) [µM]	IC50 [2] [µM]	IC50 ([3]; read-out: IC50) [µM]	other results
C=CC(=O)Nc1cccc(-c2c[nH]c3nccc(-c4[nH]c(CCCO)nc4C(F)(F)F)c23)c1	0.297	1.88	0.68	IC50 [4]: Not Active
C=CC(=O)NCc1cccc(-c2nc(C3CC3)c(-c3ccnc4[nH]c(-c5ccccc5)cc34)[nH]2)c1	3.92	11.3	4.05	
CCC(=O)Nc1cccc(-c2c[nH]c3nccc(-c4[nH]c(CCCO)nc4-c4ccc(F)cc4)c23)c1	0.279	5.9	0.673	
CCC(=O)Nc1cccc(-c2c[nH]c3nccc(-c4[nH]c(CCCO)nc4C4CC4)c23)c1				IC50 [1]: Not Active; IC50 [5]: Not Active; IC50 [3]: Not Active; IC50 [4]: Not Active
Oc1ccc(-c2nc(-c3ccco3)c(-c3ccnc4[nH]c(-c5ccccc5)cc34)[nH]2)cc1	1.3	3.31	1.79	IC50 [6]: 0.288 µM
CCC(=O)Nc1cccc(-c2cc3c(-c4[nH]c(-c5ccccc5)nc4-c4ccc(F)cc4)ccnc3[nH]2)c1	0.0187	0.987	0.0272	
Oc1ccc(-c2nc(-c3ccnc4[nH]c(-c5ccccc5)cc34)c(-c3ccc(F)cc3)[nH]2)cc1	0.0241	0.916	0.0492	
OCCCc1nc(-c2ccc(F)cc2)c(-c2ccnc3[nH]ccc23)[nH]1	0.0244	0.893	0.044	Ratio IC50 (Homo sapiens): > 130; IC50 [6]: 0.012 µM; IC50 [7]: 0.943 µM
OCCc1nc(-c2ccc(F)cc2)c(-c2ccnc3[nH]c(-c4ccccc4)cc23)[nH]1	< 0.0003	0.0125	< 0.0003	Ratio IC50 [8]: 35; solubility ([9]; read-out: solubility): 7 µg/mL (≈ 17.6 µM); IC50 [6]: 0.004 µM; IC50 [7]: 0.00764 µM
Oc1cccc(-c2nc(-c3ccc(F)cc3)c(-c3ccnc4[nH]c(-c5ccccc5)cc34)[nH]2)c1	0.0236	0.706	0.0304	IC50 [6]: 0.007 µM; IC50 [7]: 0.782 µM
Fc1ccc(-c2nc(-c3ccccc3)[nH]c2-c2ccnc3[nH]ccc23)cc1	0.631		0.712	IC50 [5]: Not Active; IC50 [4]: Not Active
Fc1ccc(-c2[nH]c(-c3ccccc3)nc2-c2ccnc3[nH]c(-c4ccccc4)cc23)cc1	0.102	1.45	0.215	IC50 [7]: 1.43 µM
OCCCc1nc(-c2ccc(F)cc2)c(-c2ccnc3[nH]c(-c4ccccc4)cc23)[nH]1				IC50 [6]: 0.002 µM; IC50 [10]: < 0.0005 µM; IC50 [11]: < 0.0005 µM; IC50 [7]: 0.0211 µM; IC50 [12]: 0.00647 µM
C=CC(=O)Nc1cccc(-c2cc3c(-c4[nH]c(-c5ccccc5)nc4-c4ccc(F)cc4)ccnc3[nH]2)c1	0.0321	0.908	0.0432	
C=CC(=O)Nc1cccc(-c2c[nH]c3nccc(Cl)c23)c1	0.459	0.0679	0.525	
OCCCCc1nc(-c2ccc(F)cc2)c(-c2ccnc3[nH]c(-c4ccccc4)cc23)[nH]1	< 0.0003	0.00839	< 0.0003	solubility [9]: Insoluble; IC50 [6]: 0.002 µM; IC50 [7]: 0.0084 µM
CCC(=O)Nc1cccc(-c2c[nH]c3nccc(-c4[nH]c(-c5ccccc5)nc4-c4ccc(F)cc4)c23)c1				IC50 [1]: Not Active; IC50 [5]: Not Active; IC50 [3]: Not Active; IC50 [4]: Not Active
Nc1cccc(-c2cc3c(-c4[nH]c(-c5ccccc5)nc4-c4ccc(F)cc4)ccnc3[nH]2)c1	0.0154	0.651	0.0241	
C=CC(=O)Nc1cccc(-c2c[nH]c3nccc(-c4[nH]c(CCCO)nc4C4CC4)c23)c1	0.258		0.673	IC50 [5]: Not Active; IC50 [4]: Not Active
NCc1cccc(-c2nc(-c3ccc(F)cc3)c(-c3ccnc4[nH]c(-c5ccccc5)cc34)[nH]2)c1				IC50 [10]: < 0.0005 µM; IC50 [11]: < 0.0005 µM; IC50 [7]: 0.336 µM; IC50 [12]: 0.16 µM
C=CC(=O)NCc1cccc(-c2nc(-c3ccc(F)cc3)c(-c3ccnc4[nH]c(-c5ccccc5)cc34)[nH]2)c1	0.013	0.263	0.0176	
Oc1ccc(-c2nc(-c3ccccc3)c(-c3ccnc4[nH]c(-c5ccccc5)cc34)[nH]2)cc1	0.0112	0.658	0.0136	IC50 [6]: 0.001 µM
C=CC(=O)Nc1cccc(-c2c[nH]c3nccc(-c4[nH]c(-c5ccccc5)nc4-c4ccc(F)cc4)c23)c1	0.0078	0.112	0.0105	IC50 [4]: Not Active
C=CC(=O)NCc1cccc(-c2cc3cccnc3[nH]2)c1				IC50 [1]: Not Active; IC50 [5]: Not Active; IC50 [3]: Not Active; IC50 [4]: Not Active
C=CC(=O)NCc1cccc(-c2cc3c(-c4[nH]c(-c5ccccc5)nc4-c4ccc(F)cc4)ccnc3[nH]2)c1	0.0342	0.683	0.0332	
